Assays:
[1] = Half life in rat hepatocytes; assay type: ADME, cell-based, Hepatocyte
[2] = target: Tyrosine-protein kinase BTK (Homo sapiens) (UniProt Q06187); assay: Inhibition of probe binding to BTK (unknown origin) using rabbit reticulate lysate system at 250 nM after 1 hr by luminescence assay relative to control
Cytochrome P450 2D6 = Cytochrome P450 2D6 (Homo sapiens, UniProt P10635); assay: Inhibition of CYP2D6 (unknown origin); assay type: ADME
CCRF-CEM [3] = assay: Therapeutic index, ratio of LC50 for human CCRF-CEM cells to GI50 for human CCRF-CEM cells; assay type: functional
Outline: (§1)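 NCI-60 panel screen using five-dose response curves, each value an average of 2 experiments. […] The therapeutic index is calculated as LC50/GI50 for the same cell line.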

[4] = Half life in rat S9 fraction; assay type: ADME, subcellular
NCI-H322M [5] = assay: cells; assay type: functional; settings: Homo sapiens, 48 h
Cytochrome P450 2C8 = Cytochrome P450 2C8 (Homo sapiens, UniProt P10632); assay: Inhibition of CYP2C8 (unknown origin); assay type: ADME
[6] = target: Epidermal growth factor receptor (Homo sapiens, UniProt P00533, G719S); assay: Binding affinity to human partial length EGFR G719S mutant (R669 to V1011 residues) expressed in bacterial expression system by KinomeScan assay
Outline: (§2)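 Competition binding against an immobilized active-site-directed ligand. Bound kinase is quantified by qPCR of its DNA tag. Kd values come from duplicate 11-point dose-response curves.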

Cytochrome P450 2C19 = Cytochrome P450 2C19 (Homo sapiens, UniProt P33261); assay: Inhibition of CYP2C19 (unknown origin); assay type: ADME
[7] = Half life in rat liver microsomes; assay type: ADME, Microsome
MOLT-4 [8] = assay: Cytotoxicity against human MOLT4 cells assessed as reduction in measured protein incubated for 48 hrs by SRB assay; assay type: functional; settings: MOLT-4, 48 h, read-out: LC50 (the source's name)
Outline: (§3)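 Tested in the NCI-60 panel with a five-dose response curve, each value the mean of 2 experiments.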

Homo sapiens = species: Homo sapiens; assay: Selectivity ratio, ratio of IC50 for probe binding to HER2 (unknown origin) to IC50 for probe binding to EGFR L858R mutant (unknown origin)
Outline: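 Ratio of two IC50 values measured in the rabbit reticulocyte lysate competition binding assay: HER2 and EGFR L858R. Each IC50 comes from displacement of an active-site-dependent probe, read by luminescence, with a ten-point dose-response. Each IC50 is the average of triplicate experiments.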

[9] = target: Epidermal growth factor receptor (Homo sapiens, UniProt P00533, L858R)
Epidermal growth factor receptor (Homo sapiens, UniProt P00533, L858R), sequence (P00533 25-1210 L858R limits assumed): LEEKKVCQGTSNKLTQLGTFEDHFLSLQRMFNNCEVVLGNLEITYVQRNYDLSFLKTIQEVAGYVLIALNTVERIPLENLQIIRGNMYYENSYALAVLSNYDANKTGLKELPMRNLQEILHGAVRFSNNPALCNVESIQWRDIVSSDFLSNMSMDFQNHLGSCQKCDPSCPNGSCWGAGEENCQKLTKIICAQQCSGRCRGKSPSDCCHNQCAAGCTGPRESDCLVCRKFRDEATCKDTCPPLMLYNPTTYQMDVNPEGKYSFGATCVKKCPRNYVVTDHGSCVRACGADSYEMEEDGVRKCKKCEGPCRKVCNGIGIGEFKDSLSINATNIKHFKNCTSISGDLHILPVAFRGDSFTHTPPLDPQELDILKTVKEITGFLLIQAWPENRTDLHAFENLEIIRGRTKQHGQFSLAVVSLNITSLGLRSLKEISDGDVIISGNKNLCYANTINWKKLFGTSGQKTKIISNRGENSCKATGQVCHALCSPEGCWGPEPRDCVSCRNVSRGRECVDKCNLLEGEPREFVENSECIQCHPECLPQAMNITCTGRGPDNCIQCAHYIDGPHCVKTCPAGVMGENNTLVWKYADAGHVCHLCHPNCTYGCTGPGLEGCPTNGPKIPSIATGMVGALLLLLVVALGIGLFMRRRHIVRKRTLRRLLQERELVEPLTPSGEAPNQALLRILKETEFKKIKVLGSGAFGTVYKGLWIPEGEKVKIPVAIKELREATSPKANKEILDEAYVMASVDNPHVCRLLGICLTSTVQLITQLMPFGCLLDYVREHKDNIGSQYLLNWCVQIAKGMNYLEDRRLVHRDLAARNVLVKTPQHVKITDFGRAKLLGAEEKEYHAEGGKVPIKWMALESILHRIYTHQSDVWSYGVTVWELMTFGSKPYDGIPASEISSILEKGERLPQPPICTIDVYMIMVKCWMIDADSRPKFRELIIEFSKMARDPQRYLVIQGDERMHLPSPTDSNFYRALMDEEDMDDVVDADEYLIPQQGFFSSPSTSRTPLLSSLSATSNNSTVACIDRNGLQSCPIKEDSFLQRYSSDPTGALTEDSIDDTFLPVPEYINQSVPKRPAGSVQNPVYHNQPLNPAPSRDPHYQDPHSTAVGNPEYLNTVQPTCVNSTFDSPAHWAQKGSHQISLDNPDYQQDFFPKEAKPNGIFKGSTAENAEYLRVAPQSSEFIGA

[10] = target: Tyrosine-protein kinase Tec (Homo sapiens) (UniProt P42680); assay: Inhibition of probe binding to TEC (unknown origin) using rabbit reticulate lysate system at 250 nM after 1 hr by luminescence assay relative to control
[11] = target: Epidermal growth factor receptor (Homo sapiens, UniProt P00533, G719C); assay: Binding affinity to human partial length EGFR G719C mutant (R669 to V1011 residues) expressed in bacterial expression system by KinomeScan assay; outline: as §2
[12] = target: Epidermal growth factor receptor (Homo sapiens, UniProt P00533, A750P/L747-E749DEL); assay: Binding affinity to human partial length EGFR L747-E749del/A750P mutant expressed in bacterial expression system by KinomeScan assay; outline: as §2
Cytochrome P450 2C9 = Cytochrome P450 2C9 (Homo sapiens, UniProt P11712); assay: Inhibition of CYP2C9 (unknown origin); assay type: ADME
[13] = target: Receptor tyrosine-protein kinase erbB-2 (Homo sapiens, UniProt P04626); assay: Inhibition of probe binding to HER2 (unknown origin) using rabbit reticulate lysate system after 1 hr by luminescence assay
Receptor tyrosine-protein kinase erbB-2, sequence (P04626 whole entry): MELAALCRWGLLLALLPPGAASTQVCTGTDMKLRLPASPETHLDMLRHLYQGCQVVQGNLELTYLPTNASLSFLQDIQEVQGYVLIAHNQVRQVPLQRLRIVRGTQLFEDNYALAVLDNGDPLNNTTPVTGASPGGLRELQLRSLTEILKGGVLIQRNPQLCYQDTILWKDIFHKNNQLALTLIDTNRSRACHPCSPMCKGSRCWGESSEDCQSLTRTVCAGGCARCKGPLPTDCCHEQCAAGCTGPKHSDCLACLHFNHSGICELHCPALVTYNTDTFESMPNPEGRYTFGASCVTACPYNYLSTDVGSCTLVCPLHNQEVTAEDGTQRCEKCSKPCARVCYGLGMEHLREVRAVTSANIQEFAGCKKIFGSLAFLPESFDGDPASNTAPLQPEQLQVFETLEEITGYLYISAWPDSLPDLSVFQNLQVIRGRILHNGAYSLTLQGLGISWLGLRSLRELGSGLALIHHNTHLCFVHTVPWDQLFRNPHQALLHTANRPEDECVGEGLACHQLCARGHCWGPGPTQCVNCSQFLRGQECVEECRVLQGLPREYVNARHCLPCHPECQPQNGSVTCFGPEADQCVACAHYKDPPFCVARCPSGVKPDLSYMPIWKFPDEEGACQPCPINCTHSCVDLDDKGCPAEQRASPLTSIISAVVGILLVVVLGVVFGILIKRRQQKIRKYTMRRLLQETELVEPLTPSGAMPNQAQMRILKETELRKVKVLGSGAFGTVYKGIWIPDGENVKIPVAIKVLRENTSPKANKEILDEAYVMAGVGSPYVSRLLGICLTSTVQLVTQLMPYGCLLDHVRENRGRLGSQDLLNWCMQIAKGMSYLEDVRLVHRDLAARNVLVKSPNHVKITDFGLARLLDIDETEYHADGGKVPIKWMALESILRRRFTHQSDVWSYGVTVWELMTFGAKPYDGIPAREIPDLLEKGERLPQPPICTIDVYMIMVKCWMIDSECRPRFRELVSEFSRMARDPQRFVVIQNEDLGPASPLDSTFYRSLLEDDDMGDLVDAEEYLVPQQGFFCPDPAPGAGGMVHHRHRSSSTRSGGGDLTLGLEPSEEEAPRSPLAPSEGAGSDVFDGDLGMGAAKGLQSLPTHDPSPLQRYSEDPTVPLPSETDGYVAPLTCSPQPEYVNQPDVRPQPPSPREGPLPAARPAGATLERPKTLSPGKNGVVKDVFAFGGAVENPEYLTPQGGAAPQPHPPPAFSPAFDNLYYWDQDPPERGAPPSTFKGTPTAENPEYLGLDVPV
Outline: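 Homogeneous competition binding in rabbit reticulocyte lysate with kinase expressed in the lysate. IC50 taken from a ten-point dose-response curve; value is the average of triplicate experiments.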

A549 [14] = assay: Cytotoxicity against human A549 cells assessed as reduction in measured protein incubated for 48 hrs by SRB assay; assay type: functional; settings: A549, 48 h, read-out: LC50 (the source's name); outline: as §3
[15] = target: Epidermal growth factor receptor (Homo sapiens, UniProt P00533, L858R/T790M); assay: Inhibition of human partial length EGFR L858R/T790M mutant (R669 to V1011 residues) expressed in mammalian expression system by competition binding assay based KinomeScan assay; outline: as §2
A549 [16] = assay: Therapeutic index, ratio of LC50 for human A549 cells to GI50 for human A549 cells; assay type: functional
Outline: (§4)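 NCI-60 panel cell growth assay. Five-point dose-response curves; each value is the average of 2 experiments. […] Therapeutic index is calculated as LC50/GI50.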

[17] = target: Cytoplasmic tyrosine-protein kinase BMX (Homo sapiens) (UniProt P51813); assay: Inhibition of probe binding to BMX (unknown origin) using rabbit reticulate lysate system at 250 nM after 1 hr by luminescence assay relative to control
Cytoplasmic tyrosine-protein kinase BMX (Homo sapiens), sequence (P51813 whole entry): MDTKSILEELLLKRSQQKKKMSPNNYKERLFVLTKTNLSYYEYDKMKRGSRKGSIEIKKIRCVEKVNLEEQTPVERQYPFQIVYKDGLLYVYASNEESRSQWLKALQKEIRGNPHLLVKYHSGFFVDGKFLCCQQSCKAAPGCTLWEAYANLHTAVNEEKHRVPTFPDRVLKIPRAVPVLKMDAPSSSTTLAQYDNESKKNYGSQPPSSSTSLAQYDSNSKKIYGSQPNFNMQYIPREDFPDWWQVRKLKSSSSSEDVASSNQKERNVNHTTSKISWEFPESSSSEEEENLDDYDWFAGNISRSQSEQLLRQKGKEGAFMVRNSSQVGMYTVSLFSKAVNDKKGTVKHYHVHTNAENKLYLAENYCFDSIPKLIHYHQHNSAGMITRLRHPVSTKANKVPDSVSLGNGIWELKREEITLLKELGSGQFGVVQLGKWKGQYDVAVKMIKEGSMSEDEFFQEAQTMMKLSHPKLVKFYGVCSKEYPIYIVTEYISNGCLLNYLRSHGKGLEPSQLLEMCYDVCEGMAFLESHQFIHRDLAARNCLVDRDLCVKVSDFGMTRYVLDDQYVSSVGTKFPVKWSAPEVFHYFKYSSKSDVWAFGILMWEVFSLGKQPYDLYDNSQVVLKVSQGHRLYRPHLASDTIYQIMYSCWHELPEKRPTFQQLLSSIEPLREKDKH

Cytochrome P450 2B6 = Cytochrome P450 2B6 (Homo sapiens, UniProt P20813); assay: Inhibition of CYP2B6 (unknown origin); assay type: ADME
Cytochrome P450 2B6, sequence (P20813 whole entry): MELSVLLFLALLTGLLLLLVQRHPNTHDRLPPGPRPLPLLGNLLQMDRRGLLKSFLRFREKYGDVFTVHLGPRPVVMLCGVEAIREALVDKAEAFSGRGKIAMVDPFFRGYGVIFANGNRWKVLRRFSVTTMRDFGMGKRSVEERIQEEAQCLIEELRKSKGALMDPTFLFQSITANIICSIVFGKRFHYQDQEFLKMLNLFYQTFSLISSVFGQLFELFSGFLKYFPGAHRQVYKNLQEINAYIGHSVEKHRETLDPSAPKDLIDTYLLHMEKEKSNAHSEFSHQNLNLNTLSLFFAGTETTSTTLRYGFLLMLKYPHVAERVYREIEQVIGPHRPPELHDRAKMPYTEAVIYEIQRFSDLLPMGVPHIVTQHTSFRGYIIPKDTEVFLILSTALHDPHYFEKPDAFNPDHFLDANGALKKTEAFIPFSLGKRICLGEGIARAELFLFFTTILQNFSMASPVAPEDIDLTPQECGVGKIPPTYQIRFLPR

[18] = Half life in human liver microsomes; assay type: ADME, Microsome
[19] = target: Epidermal growth factor receptor (Homo sapiens, UniProt P00533, L747-T751DEL); assay: Binding affinity to human partial length EGFR L747-T751del/Sins mutant expressed in bacterial expression system by KinomeScan assay; outline: as §2
MOLT-4 [20] = assay: Therapeutic index, ratio of LC50 for human MOLT4 cells to GI50 for human MOLT4 cells; assay type: functional; outline: as §1
[21] = target: Epidermal growth factor receptor (Homo sapiens, UniProt P00533, S752-I759DEL); assay: Binding affinity to human partial length EGFR S752-I759 deletion mutant expressed in bacterial expression system by KinomeScan assay; outline: as §2
[22] = target: Epidermal growth factor receptor (Homo sapiens, UniProt P00533, L861Q); assay: Binding affinity to human partial length EGFR L861Q mutant (R669 to V1011 residues) expressed in bacterial expression system by KinomeScan assay; outline: as §2
CCRF-CEM [23] = assay: Cytotoxicity against human CCRF-CEM cells assessed as reduction in measured protein incubated for 48 hrs by SRB assay; assay type: functional; settings: read-out: LC50 (the source's name); outline: as §3
NCI-H460 [24] = assay: cells; assay type: functional; settings: Homo sapiens, NCI-H460, 48 h
[25] = target: Epidermal growth factor receptor (Homo sapiens, UniProt P00533, L747-S752DEL/P753S); assay: Binding affinity to human partial length EGFR L747-S752del/P753S mutant expressed in bacterial expression system by KinomeScan assay; outline: as §2
NCI-H322M [26] = assay: Therapeutic index, ratio of LC50 for human NCI-H322M cells to GI50 for human NCI-H322M cells; assay type: functional; outline: as §1
NCI-H322M [27] = assay: Cytotoxicity against human NCI-H322M cells assessed as reduction in measured protein incubated for 48 hrs by SRB assay; assay type: functional; settings: read-out: LC50 (the source's name); outline: as §3
NCI-H460 [28] = assay: Therapeutic index, ratio of LC50 for human NCI-H460 cells to GI50 for human NCI-H460 cells; assay type: functional; outline: as §4
A549 [29] = assay: cells; assay type: functional; settings: Homo sapiens, A549, 48 h

Cytochrome P450 2D6, sequence (P10635 whole entry): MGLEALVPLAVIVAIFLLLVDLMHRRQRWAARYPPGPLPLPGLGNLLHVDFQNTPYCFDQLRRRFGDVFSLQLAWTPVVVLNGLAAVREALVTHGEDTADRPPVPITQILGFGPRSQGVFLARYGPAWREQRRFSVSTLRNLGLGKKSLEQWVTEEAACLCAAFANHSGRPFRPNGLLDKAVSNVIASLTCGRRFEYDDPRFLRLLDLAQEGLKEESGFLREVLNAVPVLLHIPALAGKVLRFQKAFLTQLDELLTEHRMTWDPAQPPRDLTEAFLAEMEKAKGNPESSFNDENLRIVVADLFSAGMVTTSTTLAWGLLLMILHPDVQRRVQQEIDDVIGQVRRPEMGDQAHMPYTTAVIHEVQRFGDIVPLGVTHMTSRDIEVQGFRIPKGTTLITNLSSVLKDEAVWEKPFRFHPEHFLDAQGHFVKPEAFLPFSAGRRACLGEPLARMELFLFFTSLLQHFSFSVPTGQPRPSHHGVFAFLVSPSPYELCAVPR
Tyrosine-protein kinase BTK (Homo sapiens), sequence (Q06187 whole entry): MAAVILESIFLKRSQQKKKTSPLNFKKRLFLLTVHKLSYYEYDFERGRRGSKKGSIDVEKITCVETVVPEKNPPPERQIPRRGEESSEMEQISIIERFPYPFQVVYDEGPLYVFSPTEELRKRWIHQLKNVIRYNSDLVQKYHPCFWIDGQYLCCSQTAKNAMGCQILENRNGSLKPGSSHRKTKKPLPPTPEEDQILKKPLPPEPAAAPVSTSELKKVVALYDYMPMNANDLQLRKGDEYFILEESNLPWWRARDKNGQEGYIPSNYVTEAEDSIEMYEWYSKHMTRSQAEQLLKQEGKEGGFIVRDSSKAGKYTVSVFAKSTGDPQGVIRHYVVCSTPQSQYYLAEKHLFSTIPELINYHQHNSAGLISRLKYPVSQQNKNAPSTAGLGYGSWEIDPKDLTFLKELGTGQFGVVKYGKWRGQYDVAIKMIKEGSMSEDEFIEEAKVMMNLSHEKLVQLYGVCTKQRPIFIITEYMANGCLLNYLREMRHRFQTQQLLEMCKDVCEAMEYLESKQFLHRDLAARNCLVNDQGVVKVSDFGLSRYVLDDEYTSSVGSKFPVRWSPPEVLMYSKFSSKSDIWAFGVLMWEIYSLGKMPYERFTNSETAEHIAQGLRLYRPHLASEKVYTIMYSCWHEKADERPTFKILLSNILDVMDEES

CCOc1cc2ncc(C#N)c(Nc3ccc(OCc4cccc(F)c4)c(Cl)c3)c2cc1NC(=O)CC1CCSS1 (stereo not given)
half-life [1]: 53.6 min | inhibition [2]: 0% | IC50 (Cytochrome P450 2D6): > 50000 nM | TI (CCRF-CEM [3]): >166 | half-life [4]: > 60 min | GI50 (NCI-H322M [5]): 600 nM | IC50 (Cytochrome P450 2C8): > 50000 nM | Kd [6]: 14 nM | IC50 (Cytochrome P450 2C19): > 50000 nM | half-life [7]: 57.3 min | CC50 (MOLT-4 [8]): > 25000 nM | Ratio IC50 (Homo sapiens): 14.7 | IC50 [9]: 10.9 to 11 nM | inhibition [10]: 20% | Kd [11]: 5.7 nM | Kd [12]: 7.9 nM | IC50 (Cytochrome P450 2C9): > 50000 nM | IC50 [13]: 160 nM | CC50 (A549 [14]): 3400 nM | Kd [15]: 10000 nM | TI (A549 [16]): 6.2 | inhibition [17]: 10% | IC50 (Cytochrome P450 2B6): > 50000 nM | half-life [18]: 86.1 min | Kd [19]: 13 nM | TI (MOLT-4 [20]): >156 | Kd [21]: 10 nM | Kd [22]: 4.8 nM | CC50 (CCRF-CEM [23]): > 25000 nM | GI50 (NCI-H460 [24]): 470 nM | Kd [25]: 12 nM | TI (NCI-H322M [26]): >41.5 | CC50 (NCI-H322M [27]): > 25000 nM | TI (NCI-H460 [28]): 4.1 | GI50 (A549 [29]): 540 nM

From ChEMBL document CHEMBL4387720, “Lead generation of 1,2-dithiolanes as exon 19 and exon 21 mutant EGFR tyrosine kinase inhibitors” (Bioorg Med Chem Lett, 2019)
